Measured values reported in PMC2781304 (Biochemistry, 2009).
Several values for one entry are separate records, joined by “and”; a condition that tells them apart may be missing. Equal values may be shown once. Read-outs that look alike come from different tables or passages of the source. Where no end group is shown, it is not given here.

How the values were obtained:
[1] = biological target: T1, human insulin receptor on IM9 cells (Homo sapiens, UniProt P06213); assay: Association kinetics of 125I-labeled insulins on IM9 cells; assay type: binding; details: 125I-labeled ligand, 15 °C
T1 sequence (P06213 28-1370 isoform P06213-2 limits assumed): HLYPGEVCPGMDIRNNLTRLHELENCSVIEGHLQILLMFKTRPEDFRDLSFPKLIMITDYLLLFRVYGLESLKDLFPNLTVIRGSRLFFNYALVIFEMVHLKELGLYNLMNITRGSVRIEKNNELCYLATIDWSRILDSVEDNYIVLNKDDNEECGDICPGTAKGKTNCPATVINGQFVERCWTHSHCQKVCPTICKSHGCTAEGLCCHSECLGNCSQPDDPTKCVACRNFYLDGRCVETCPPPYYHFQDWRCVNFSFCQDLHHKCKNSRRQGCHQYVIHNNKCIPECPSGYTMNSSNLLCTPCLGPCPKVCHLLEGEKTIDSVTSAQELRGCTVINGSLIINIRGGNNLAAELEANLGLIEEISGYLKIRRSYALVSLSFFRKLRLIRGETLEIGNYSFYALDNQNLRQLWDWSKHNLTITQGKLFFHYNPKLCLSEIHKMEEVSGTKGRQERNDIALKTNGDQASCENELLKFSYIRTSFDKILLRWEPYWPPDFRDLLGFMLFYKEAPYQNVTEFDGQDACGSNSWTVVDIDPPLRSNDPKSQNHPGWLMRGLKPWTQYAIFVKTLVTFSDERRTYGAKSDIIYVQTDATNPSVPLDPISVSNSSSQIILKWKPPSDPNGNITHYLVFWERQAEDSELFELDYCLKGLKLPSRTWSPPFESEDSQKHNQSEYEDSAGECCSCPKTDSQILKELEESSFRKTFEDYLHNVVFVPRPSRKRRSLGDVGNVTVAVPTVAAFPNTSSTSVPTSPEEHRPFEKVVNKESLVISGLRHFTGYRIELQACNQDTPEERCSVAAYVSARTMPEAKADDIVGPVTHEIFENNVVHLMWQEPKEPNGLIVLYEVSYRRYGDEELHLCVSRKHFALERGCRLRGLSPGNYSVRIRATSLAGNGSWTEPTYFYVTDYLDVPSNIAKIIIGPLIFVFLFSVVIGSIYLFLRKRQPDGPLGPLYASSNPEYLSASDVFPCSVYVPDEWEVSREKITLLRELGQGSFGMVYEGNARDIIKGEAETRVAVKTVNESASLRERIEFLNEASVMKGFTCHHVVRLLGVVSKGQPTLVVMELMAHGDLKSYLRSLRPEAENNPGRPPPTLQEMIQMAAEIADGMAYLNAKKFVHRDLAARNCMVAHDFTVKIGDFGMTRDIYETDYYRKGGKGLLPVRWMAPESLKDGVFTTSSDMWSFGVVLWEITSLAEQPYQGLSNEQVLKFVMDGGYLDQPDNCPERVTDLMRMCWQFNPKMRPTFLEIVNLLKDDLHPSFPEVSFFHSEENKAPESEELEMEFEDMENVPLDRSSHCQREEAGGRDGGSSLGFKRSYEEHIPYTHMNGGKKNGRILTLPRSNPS
T1 sequence (P06213 763-1382 partner limits assumed): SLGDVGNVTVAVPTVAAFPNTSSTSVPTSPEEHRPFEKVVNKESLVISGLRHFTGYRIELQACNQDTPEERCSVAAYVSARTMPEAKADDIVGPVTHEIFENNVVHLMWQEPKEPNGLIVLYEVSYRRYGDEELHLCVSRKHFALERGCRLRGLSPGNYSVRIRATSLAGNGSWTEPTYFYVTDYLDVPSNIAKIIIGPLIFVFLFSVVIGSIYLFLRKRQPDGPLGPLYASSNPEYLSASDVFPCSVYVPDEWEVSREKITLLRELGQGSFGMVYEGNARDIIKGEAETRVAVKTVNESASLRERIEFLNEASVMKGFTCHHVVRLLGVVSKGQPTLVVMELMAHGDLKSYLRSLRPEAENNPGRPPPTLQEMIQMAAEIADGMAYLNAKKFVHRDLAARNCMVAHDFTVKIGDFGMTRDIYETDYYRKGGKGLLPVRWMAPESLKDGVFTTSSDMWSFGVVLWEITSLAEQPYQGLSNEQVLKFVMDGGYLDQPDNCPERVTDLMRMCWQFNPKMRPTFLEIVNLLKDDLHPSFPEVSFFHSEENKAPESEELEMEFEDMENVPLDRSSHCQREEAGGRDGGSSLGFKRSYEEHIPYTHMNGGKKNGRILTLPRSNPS

primary rat adipocytes = assay: Insulin-stimulated lipogenesis; assay type: cell-based; details: for maximal lipogenesis: compared with human insulin; for metabolic potency relative to human insulin: lipogenesis in primary rat adipocytes
How it was run: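 Adipocytes from male Sprague-Dawley rat epididymal fat pads, collagenase-digested (1 mg/mL, 45 min, 37 °C) in KRH with 3.5% BSA, 0.2 uM adenosine and 2 mM glucose. […] Lipid-extracted label counted, background (tracer without hormone) subtracted. Triplicates, three experiments, four-parameter logistic fit for ED50.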

[2] = tested on: NIH 3T3 fibroblasts overexpressing the wild-type human insulin receptor; assay: [3H]thymidine incorporation; assay type: cell-based, mouse; details: for relative mitogenic potency over relative metabolic potency: thymidine incorporation versus lipogenesis in rat adipocytes
[3] = biological target: T1, human insulin receptor on IM9 cells; assay: Dissociation kinetics of 125I-labeled insulins from IM9 cells; assay type: binding; details: prebound 6 h at 15 °C, 40-fold dilution
soluble receptor = details: cited from earlier work
IM-9 cell receptors [4] = details: cited from earlier work
[5] = tested on: receptors on the human placental membrane; details: ref 62; cited from earlier work
[6] = ref 66; cited from earlier work
HepG2 cells = details: ref 31; cited from earlier work
rat fat pad = details: relative to that of bovine insulin; cited from earlier work
[7] = tested on: soluble IR ectodomain (sIR); assay: Homologous competition for soluble IR ectodomain, PEG precipitation; assay type: binding; details: 15 pM tracer, 16 h at 4 °C; % of human insulin
rat adipocytes = details: cited from earlier work
IM-9 cell receptors [8] = details: ref 19; cited from earlier work
rat liver cells = details: ref 20; cited from earlier work
[9] = actual data were not shown; cited from earlier work
deoxyglucose transport = details: ref 19; cited from earlier work
isolated rat adipocytes = details: ref 16-18; cited from earlier work
insulin receptor = details: cited from earlier work

Substance: lamprey insulin: insulin purified from the islet organ of the river lamprey L. fluviatilis (Insulin B chain SALTGAGGTHLCGSHLVEALYVVCGDRGFFYTPSKT; Insulin A chain GIVEQCCHRKCSIYDMENYCN; ends and bridges not checked; cysteine pairing not given here; UniProt P68988 1-36; P68988 37-57, looked up)
- incubation time to reach apparent steady state of binding [1]: 6 h
- maximal lipogenesis (primary rat adipocytes): same maximal lipogenesis as human insulin
- metabolic potency relative to human insulin (primary rat adipocytes): 9.4% and 9%
- mitogenic potency relative to human insulin ([2]; thymidine incorporation): 54%
- relative mitogenic potency over relative metabolic potency [2]: 5.8
- maximal response ([2]; thymidine incorporation, 10% FBS as maximal response): same maximal response as serum or human insulin
- dissociation of 125I-labeled ligand by dilution alone [3]: much slower
- relative affinity for the soluble receptor based on IC50 (soluble receptor; ref 9): 130%

Substance: B21 to Ala: human insulin with mutation of B21 to Ala (literature)
- affinity in IM-9 cells (IM-9 cell receptors [4]; ref 26): 226%
- decrease in the level of binding to receptors on the human placental membrane [5]: ~2 fold

Substance: insulin Wakayama: insulin with a ValA3 to Leu mutation found in a diabetic patient
- potency [6]: 0.2%

Substance: B17 to Val: human insulin with B17 substitution to Val (literature) [reference compound]
- reduction of affinity, substitutions at B17 (soluble receptor; solubilized receptor): 2.5 fold

Substance: HisA8 human insulin: human insulin with the ThrA8 to His mutation (literature)
- affinity relative to human insulin in IM-9 lymphocytes (IM-9 cell receptors [4]; ref 47, 56): 300%
- affinity relative to human insulin in HepG2 cells (HepG2 cells): 327%

Substance: hagfish insulin: insulin from the Atlantic hagfish (Myxine glutinosa), gift from S. Falkmer (Insulin B chain RTTGHLCGKDLVNALYIACGVRGFFYDPTKM; Insulin A chain GIVEQCCHKRCSIYDLENYCN; ends and bridges not checked; cysteine pairing not given here; UniProt P01342 27-57; P01342 95-115, looked up)
- incubation time to reach apparent steady state of binding [1]: 4 h
- biological activity in rat fat pad (rat fat pad): 7%
- relative affinity for the purified soluble human receptor ectodomain [7]: 22%
- maximal lipogenesis (primary rat adipocytes): same maximal lipogenesis as human insulin
- metabolic potency relative to human insulin (primary rat adipocytes): 8.4% and 8%
- mitogenic potency relative to human insulin ([2]; thymidine incorporation): 32%
- relative mitogenic potency over relative metabolic potency [2]: 3.8
- maximal stimulation ([2]; thymidine incorporation, difference not statistically significant): 75 % of that of human insulin
- biological activity in stimulating lipogenesis in rat adipocytes (rat adipocytes; ref 16): 3.8%
- biological activity in stimulating lipogenesis in rat adipocytes (rat adipocytes; ref 51): 4.6%
- biological potency in stimulating lipogenesis (rat adipocytes; same cells, relative to porcine insulin): 3−5%
- maximal acceleration of dissociation of 125I-labeled porcine insulin (IM-9 cell receptors [8]): same maximal acceleration
- potency to accelerate the dissociation of 125I-labeled porcine insulin (IM-9 cell receptors [8]): 5 % of unlabeled porcine insulin
- potency in rat liver cells (rat liver cells): 3%
- mitogenic:metabolic potency ratio [9]: 1.0
- biological activity for deoxyglucose transport (deoxyglucose transport): 5−10%
- affinity for isolated rat adipocytes, % of that of porcine insulin (isolated rat adipocytes): 23%

Substance: IleA10 with Ser: insulin with substitution of IleA10 with Ser as in IGF-I and IGF-II (literature) [reference compound]
- loss of affinity (insulin receptor; ref 64): 5 fold

Substance: HisB10Asp: human insulin analogue, His to Asp at B10
- enhancement of the affinity and activity of human insulin (insulin receptor; ref 31, 46): 3−5 fold
